{"source": "ChEMBL document CHEMBL5244249", "about": "“Discovery of tofacitinib derivatives as orally active antitumor agents based on the scaffold hybridization strategy” (Eur J Med Chem, 2020)", "key": {"MGC-803": {"system": "MGC-803", "assay": "Induction of apoptosis in human MGC-803 cells assessed as viable cells at 7.5 uM incubated for 48 hrs by Annexin V-FITC/PI staining based flow cytometric analysis (reference value: 96.7 %)", "assay_type": "functional", "conditions": "read-out: Activity"}, "[1]": {"assay": "Toxicity in SCID mouse xenografted with human MGC-803 cells assessed as effect on spleen at 12.5 to 25 mg/kg, IG administered for 21 days by H&E staining based histopathological analysis", "assay_type": "organism-based", "conditions": "in vivo, po, 504 h, dose 12.5-25 mg/kg, time 21 day", "procedure,_shortened": "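SCID mice bearing subcutaneous MGC-803 xenografts (right side) dosed with 12.5 or 25 mg/kg over 21 days, 0.5% CMC-Na vehicle as control; body weight and tumor size monitored periodically; major organs examined histopathologically at end; means ± SD.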"}}, "data": [{"smiles": "Cc1cc(N2CC[C@@H](C)[C@@H](N(C)c3ncnc4[nH]ccc34)C2)n2nc(SCc3ccc(C(F)(F)F)cc3)nc2n1", "values": [{"measurement": "viability at 7.5 µM", "setting": "MGC-803", "value": 22.1, "unit": "%"}, {"measurement": "Activity", "setting": "[1]", "value": "Non-Toxic"}]}]}
